# Measured values published in ChEMBL document CHEMBL5143669, “Stapled peptides as scaffolds for developing radiotracers for intracellular targets: Preliminary evaluation of a radioiodinated MDM2-binding stapled peptide in the SJSA-1 osteosarcoma model” (Bioorg Med Chem Lett, 2022).
# Columns and labels:
# [1] = Biodistribution in Bone of athymic mouse xenografted with human SJSA-1 cells at 166.5 kBq, iv after 2 hrs by automated gamma counting method; type: ADME, organism-based, Bone element; details: in vivo
# Summary of the method: (§1)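 125I-labeled peptide (166.5 kBq in 100 μL) was injected via tail vein into athymic mice bearing flank SJSA-1 xenografts, n = 5 per time point. Tumors, blood and major organs were gamma-counted at 0.5, 2, 6 and 24 h post-injection. Values are %ID/g.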
# [2] = Biodistribution in Blood of athymic mouse xenografted with human SJSA-1 cells at 166.5 kBq, iv after 30 mins by automated gamma counting method; type: ADME, organism-based; details: in vivo, 0.5 h; summary of the method: as §1
# [3] = Biodistribution in Lung of athymic mouse xenografted with human SJSA-1 cells at 166.5 kBq, iv after 24 hrs by automated gamma counting method; type: ADME, organism-based; details: in vivo; summary of the method: as §1
# [4] = Biodistribution in Small intestine of athymic mouse xenografted with human SJSA-1 cells at 166.5 kBq, iv after 2 hrs by automated gamma counting method; type: ADME, organism-based; details: in vivo; summary of the method: as §1
# [5] = Biodistribution in Thyroid of athymic mouse xenografted with human SJSA-1 cells at 166.5 kBq, iv after 30 mins by automated gamma counting method; type: ADME, organism-based, Thyroid gland; details: in vivo, 0.5 h
# Summary of the method: (§2)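 Athymic mice bearing flank SJSA-1 xenografts received 125I-SIB-labeled peptide (166.5 kBq, 100 μL) by tail vein; groups of five per time point. Tumor, blood and organs were taken at 0.5–24 h and counted by gamma counter; values expressed as %ID/g.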
# [6] = Biodistribution in Thyroid of athymic mouse xenografted with human SJSA-1 cells at 166.5 kBq, iv after 24 hrs by automated gamma counting method; type: ADME, organism-based, Thyroid gland; details: in vivo; summary of the method: as §2
# [7] = Biodistribution in Spleen of athymic mouse xenografted with human SJSA-1 cells at 166.5 kBq, iv after 6 hrs by automated gamma counting method; type: ADME, organism-based; details: in vivo; summary of the method: as §1
# [8] = Biodistribution in Liver of athymic mouse xenografted with human SJSA-1 cells at 166.5 kBq, iv after 6 hrs by automated gamma counting method; type: ADME, organism-based; details: in vivo; summary of the method: as §1
# [9] = Biodistribution in Skin of athymic mouse xenografted with human SJSA-1 cells at 166.5 kBq, iv after 30 mins by automated gamma counting method; type: ADME, organism-based, Skin of body; details: in vivo, 0.5 h; summary of the method: as §1
# [10] = Biodistribution in Bone of athymic mouse xenografted with human SJSA-1 cells at 166.5 kBq, iv after 30 mins by automated gamma counting method; type: ADME, organism-based, Bone element; details: in vivo, 0.5 h; summary of the method: as §1
# [11] = Biodistribution in Brain of athymic mouse xenografted with human SJSA-1 cells at 166.5 kBq, iv after 30 mins by automated gamma counting method; type: ADME, organism-based; details: in vivo, 0.5 h; summary of the method: as §1
# [12] = Biodistribution in Tumor of athymic mouse xenografted with human SJSA-1 cells at 166.5 kBq, iv after 24 hrs by automated gamma counting method; type: ADME, organism-based, Neoplasm; details: in vivo; summary of the method: as §2
# [13] = Biodistribution in Urinary bladder of athymic mouse xenografted with human SJSA-1 cells at 166.5 kBq, iv after 30 mins by automated gamma counting method; type: ADME, organism-based; details: in vivo, 0.5 h; summary of the method: as §2
# [14] = Drug uptake in MDM2-amplified human SJSA-1 cells expressing wild type p53 assessed as initially bound radioactivity incubated for 1.5 hrs subsequently re-incubating the cells with fresh medium for up to 2 hrs; type: ADME, cell-based; details: sjsa-1, 1.5 h
# Summary of the method: (§3)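 SJSA-1 cells were loaded with 125I-labeled peptide for 1 h, then reincubated in fresh medium for 0.5–2 h. Cell-retained activity and cumulative release into the supernatant were expressed as percentage of initially bound activity.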
# [15] = Biodistribution in Kidney of athymic mouse xenografted with human SJSA-1 cells at 166.5 kBq, iv after 24 hrs by automated gamma counting method; type: ADME, organism-based; details: in vivo; summary of the method: as §1
# [16] = Biodistribution in Spleen of athymic mouse xenografted with human SJSA-1 cells at 166.5 kBq, iv after 2 hrs by automated gamma counting method; type: ADME, organism-based; details: in vivo; summary of the method: as §1
# [17] = Biodistribution in Large intestine of athymic mouse xenografted with human SJSA-1 cells at 166.5 kBq, iv after 6 hrs by automated gamma counting method; type: ADME, organism-based; details: in vivo; summary of the method: as §1
# [18] = Biodistribution in Small intestine of athymic mouse xenografted with human SJSA-1 cells at 166.5 kBq, iv after 30 mins by automated gamma counting method; type: ADME, organism-based; details: in vivo, 0.5 h; summary of the method: as §1
# [19] = Biodistribution in Lung of athymic mouse xenografted with human SJSA-1 cells at 166.5 kBq, iv after 30 mins by automated gamma counting method; type: ADME, organism-based; details: in vivo, 0.5 h; summary of the method: as §1
# [20] = Biodistribution in Blood of athymic mouse xenografted with human SJSA-1 cells at 166.5 kBq, iv after 2 hrs by automated gamma counting method; type: ADME, organism-based; details: in vivo; summary of the method: as §1
# [21] = Biodistribution in Thyroid of athymic mouse xenografted with human SJSA-1 cells at 166.5 kBq, iv after 2 hrs by automated gamma counting method; type: ADME, organism-based, Thyroid gland; details: in vivo; summary of the method: as §2
# [22] = Biodistribution in Large intestine of athymic mouse xenografted with human SJSA-1 cells at 166.5 kBq, iv after 24 hrs by automated gamma counting method; type: ADME, organism-based; details: in vivo; summary of the method: as §1
# [23] = Biodistribution in Tumor of athymic mouse xenografted with human SJSA-1 cells at 166.5 kBq, iv after 30 mins by automated gamma counting method; type: ADME, organism-based, Neoplasm; details: in vivo, 0.5 h; summary of the method: as §2
# [24] = Biodistribution in Thyroid of athymic mouse xenografted with human SJSA-1 cells at 166.5 kBq, iv after 6 hrs by automated gamma counting method; type: ADME, organism-based, Thyroid gland; details: in vivo; summary of the method: as §2
# [25] = Biodistribution in Brain of athymic mouse xenografted with human SJSA-1 cells at 166.5 kBq, iv after 6 hrs by automated gamma counting method; type: ADME, organism-based; details: in vivo; summary of the method: as §1
# [26] = Biodistribution in Bone of athymic mouse xenografted with human SJSA-1 cells at 166.5 kBq, iv after 24 hrs by automated gamma counting method; type: ADME, organism-based, Bone element; details: in vivo; summary of the method: as §1
# [27] = Biodistribution in Liver of athymic mouse xenografted with human SJSA-1 cells at 166.5 kBq, iv after 2 hrs by automated gamma counting method; type: ADME, organism-based; details: in vivo; summary of the method: as §1
# [28] = Biodistribution in Kidney of athymic mouse xenografted with human SJSA-1 cells at 166.5 kBq, iv after 2 hrs by automated gamma counting method; type: ADME, organism-based; details: in vivo; summary of the method: as §1
# [29] = Lipophilicity, logD of the compound using n-octanol and phosphate-buffered saline at pH 7.4 by the shake flask method; type: physicochemical
# Summary of the method: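 Shake-flask partition of the 125I-labeled peptide between n-octanol and PBS pH 7.4; logD from n = 4.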
# [30] = Biodistribution in Urinary bladder of athymic mouse xenografted with human SJSA-1 cells at 166.5 kBq, iv after 6 hrs by automated gamma counting method; type: ADME, organism-based; details: in vivo; summary of the method: as §2
# [31] = Biodistribution in Kidney of athymic mouse xenografted with human SJSA-1 cells at 166.5 kBq, iv after 30 mins by automated gamma counting method; type: ADME, organism-based; details: in vivo, 0.5 h; summary of the method: as §1
# [32] = Biodistribution in Large intestine of athymic mouse xenografted with human SJSA-1 cells at 166.5 kBq, iv after 30 mins by automated gamma counting method; type: ADME, organism-based; details: in vivo, 0.5 h; summary of the method: as §1
# [33] = Biodistribution in Bone of athymic mouse xenografted with human SJSA-1 cells at 166.5 kBq, iv after 6 hrs by automated gamma counting method; type: ADME, organism-based, Bone element; details: in vivo; summary of the method: as §1
# [34] = Drug uptake in MDM2-amplified human SJSA-1 cells expressing wild type p53 assessed as initially bound radioactivity incubated for 0.5 hrs subsequently re-incubating the cells with fresh medium for up to 2 hrs; type: ADME, cell-based; details: sjsa-1, 0.5 h; summary of the method: as §3
# [35] = Biodistribution in Skin of athymic mouse xenografted with human SJSA-1 cells at 166.5 kBq, iv after 2 hrs by automated gamma counting method; type: ADME, organism-based, Skin of body; details: in vivo; summary of the method: as §1
# [36] = Biodistribution in Brain of athymic mouse xenografted with human SJSA-1 cells at 166.5 kBq, iv after 24 hrs by automated gamma counting method; type: ADME, organism-based; details: in vivo; summary of the method: as §1
structure (smiles),measurement,setting,value
CC(=O)NC(CCCCNC(=O)c1cccc([125I])c1)C(=O)NCCCCCC(=O)N[C@H](C(=O)N[C@@H](CO)C(=O)N[C@@H](Cc1ccccc1)C(=O)N[C@@]1(C)CCCCCC/C=C/CCC[C@@](C)(C(=O)N[C@@H](CCC(=O)O)C(=O)N[C@@H](CC(N)=O)C(=O)N[C@@H](Cc2ccccc2)C(N)=O)NC(=O)[C@H](CC(C)C)NC(=O)[C@H](CC(C)C)NC(=O)[C@H](C)NC(=O)[C@H](Cc2c[nH]c3ccccc23)NC(=O)[C@H](Cc2ccc(O)cc2)NC(=O)[C@H](CCC(=O)O)NC1=O)[C@@H](C)O (stereo partly specified),Drug uptake,[1],0.33 % ID/g
same,Drug uptake,[2],8.33 % ID/g
same,Drug uptake,[3],0.33 % ID/g
same,Drug uptake,[4],2.17 % ID/g
same,Drug uptake,[5],0.89 % ID/g
same,Drug uptake,[6],0.27 % ID/g
same,Drug uptake,[7],1.99 % ID/g
same,Drug uptake,[8],11.41 % ID/g
same,Drug uptake,[9],0.57 % ID/g
same,Drug uptake,[10],0.38 % ID/g
same,Drug uptake,[11],0.24 % ID/g
same,Drug uptake,[12],0.36 % ID/g
same,Drug uptake,[13],0.61 % ID/g
same,Drug uptake,[14],66.4%
same,Drug uptake,[15],0.63 % ID/g
same,Drug uptake,[16],1.8 % ID/g
same,Drug uptake,[17],4.44 % ID/g
same,Drug uptake,[18],0.43 % ID/g
same,Drug uptake,[19],4.27 % ID/g
same,Drug uptake,[20],6.84 % ID/g
same,Drug uptake,[21],1.14 % ID/g
same,Drug uptake,[22],1.87 % ID/g
same,Drug uptake,[23],1.8 % ID/g
same,Drug uptake,[24],1.19 % ID/g
same,Drug uptake,[25],0.2 % ID/g
same,Drug uptake,[26],0.16 % ID/g
same,Drug uptake,[27],18.41 % ID/g
same,Drug uptake,[28],2.54 % ID/g
same,logD,[29],1.45
same,Drug uptake,[30],0.95 % ID/g
same,Drug uptake,[31],3.06 % ID/g
same,Drug uptake,[32],0.06 % ID/g
same,Drug uptake,[33],0.29 % ID/g
same,Drug uptake,[34],83.1%
same,Drug uptake,[35],0.88 % ID/g
same,Drug uptake,[36],0.02 % ID/g
